The conditions of data set [1]: cited from earlier work.
A short description of data set [2]: Microsome metabolic stability and predicted hepatic clearance. It counts as in vitro ADME. As to conditions: Sprague-Dawley (SD), rat, liver microsomes, pH 7.4. The gist of the method: (§1)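 Liver microsomes (0.5 mg/mL) incubated with 3 µM test compound in 50 mM phosphate buffer, pH 7.4. After 3 min pre-incubation at 37°C, 5 mM NADPH started the reaction. Samples at 0, 5, 15, 30, 45 and 60 min, quenched in acetonitrile with internal standard, then LC-MS/MS. NADPH-free controls sampled at 0 and 60 min.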

Assay in data set [3]: as above
It counts as in vitro ADME. The settings on record: CD-1, mouse, liver microsomes, pH 7.4. The method, boiled down:
as §1

The conditions of data set [4]: in vivo pharmacokinetic studies; cited from earlier work.
The nature of data set [5]: Stability in plasma. Format: in vitro ADME. As to conditions: SD, rat. The method, boiled down:
(§2)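 Test compound at 1 μM incubated at 37°C for up to 4 h in plasma. Sources: CD-1 mouse, SD rat (fresh, from male rats), monkey or human. Aliquots at set times quenched with acetonitrile containing clioquinol as internal standard. Centrifuged at 18,879 rcf for 5 min, and supernatant assayed by LC-MS/MS for compound remaining.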

Data set [6] deals with Mycobacterium tuberculosis. The settings on record: cited from earlier work.
The next data set concerns the target T1, CYP1A2 (Homo sapiens, UniProt P05177).
T1 sequence (P05177 1-516): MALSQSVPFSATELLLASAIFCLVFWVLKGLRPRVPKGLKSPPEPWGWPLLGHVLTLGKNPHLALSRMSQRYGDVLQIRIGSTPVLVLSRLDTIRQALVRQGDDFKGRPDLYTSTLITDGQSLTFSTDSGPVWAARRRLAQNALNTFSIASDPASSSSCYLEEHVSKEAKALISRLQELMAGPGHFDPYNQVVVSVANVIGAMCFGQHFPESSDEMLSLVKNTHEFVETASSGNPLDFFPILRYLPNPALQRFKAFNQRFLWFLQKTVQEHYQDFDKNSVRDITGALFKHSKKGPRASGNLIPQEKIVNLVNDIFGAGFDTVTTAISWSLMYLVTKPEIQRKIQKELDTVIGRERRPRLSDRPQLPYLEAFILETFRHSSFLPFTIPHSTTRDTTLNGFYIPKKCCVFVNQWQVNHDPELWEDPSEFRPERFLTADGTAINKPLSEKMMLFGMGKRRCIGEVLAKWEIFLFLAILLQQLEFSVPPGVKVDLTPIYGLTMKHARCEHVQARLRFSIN
Description: CYP reaction phenotyping with rhCYP. It counts as in vitro ADME. The gist of the method: (§3)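 Recombinant human CYP (200 pmol) with 1 µM test compound in 100 mM K2HPO4/10 mM MgCl2, pH 7.4, pre-incubated. Reaction started with 1 mM NADPH. DMSO kept ≤0.1% v/v and acetonitrile ≤1% v/v. Samples at 0, 5, 15, 30 and 60 min, stopped with acetonitrile containing internal standard, then centrifuged. Negative controls lacked NADPH, used insect control cells, or both.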

The next data set has as its target CYP2D6 (Homo sapiens, UniProt P10635). The experiment in a line: CYP reaction phenotyping with rhCYP. Format: in vitro ADME. The gist of the method:
as §3

A short description of data set [7]: Stability in plasma. The settings on record: human. It counts as in vitro ADME. The gist of the method:
as §2

The nature of the next data set: Blood-plasma partition. It counts as in vitro ADME. As to conditions: SD rat blood, 1 μM, 37°C, 1 hr, mean ± SEM. The gist of the method: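 Test compound spiked into fresh whole SD rat blood at 1 μM final and held 1 hr at 37°C. Plasma separated by centrifugation (15 min, 4°C, 1750 rcf). Blood and plasma assayed by LC-MS/MS. B/P taken as mean peak-area ratio in blood over plasma. Its SEM was propagated as the square root of summed squared SEM/mean terms, multiplied by B/P.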

Data set [8] is described as follows: Microsome metabolic stability and predicted hepatic clearance. It counts as in vitro ADME. The settings on record: cynomolgus monkey, liver microsomes, pH 7.4. The method, boiled down:
as §1

Data set [9] in a line: Human hepatic clearance by single species scaling using liver blood flow. As to conditions: single species (SD rat) scaling of in vivo clearance and liver blood flow.
Data set [10] in a line: Plasma protein binding, centrifugal ultrafiltration. It counts as in vitro ADME. The settings on record: Sprague-Dawley, rat, Fraction bound to plasma protein, mean ± SD.
Data set [11] deals with MtMetAPs (MtMetAP1a and MtMetAP1c). The settings on record: both MtMetAPs over human MetAPs; cited from earlier work.
Data set [12] in a line: Solution state pH stability in USP buffers. Format: physicochemical. As to conditions: aqueous media pH 1-10, 37°C, up to 48 hrs. The method, boiled down: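 Test compound added from DMSO to USP buffers with 0.2% v/v Tween 80: 0.2 M HCl (pH 1–2), 0.2 M acetate (pH 3–5), 0.2 M phosphate (pH 6–8), carbonate (pH 9–10). Held in a 37°C water bath. Aliquots at set times assayed by HPLC-UV for compound remaining. Degradation rate constant derived per buffer.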

The nature of data set [13]: Pharmacokinetics and bioavailability in SD rats. Format: in vivo. The settings on record: Sprague-Dawley, rat, plasma. The gist of the method:
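Male SD rats (300–350 g), cannulated under anesthesia the day before, n = 3 per group. Single dose of 2 mg/kg IV bolus, 20 mg/kg PO (fasted ≥12 h) or 10 mg/kg SC. Co-solvent formulation diluted 5-fold with saline (IV, SC) or water (PO). Blood taken 0.08–48 h, plasma by LC-MS/MS. Non-compartmental analysis; F from dose-normalised extravascular versus IV AUC.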

Data set [14] can be described thus: Thermodynamic solubility, shake-flask method. Format: physicochemical. The settings on record: room temperature. The method, boiled down:
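Shake-flask method: excess test compound shaken in solvent at room temperature for 72 h after saturation. Centrifuged (18,879 rcf, 10 min) and filtered through 0.22 μm. Dissolved compound quantified by HPLC-UV, in triplicate.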

Data set [15] in a line: Microsome metabolic stability and predicted hepatic clearance. Format: in vitro ADME. As to conditions: human, liver microsomes, pH 7.4. The gist of the method:
as §1

For data set [16] the following is noted: cited from earlier work. The source holds these as a separate data set.
For the next data set, the target named is T2, CYP2C8 (Homo sapiens, UniProt P10632).
T2 sequence (P10632 1-490): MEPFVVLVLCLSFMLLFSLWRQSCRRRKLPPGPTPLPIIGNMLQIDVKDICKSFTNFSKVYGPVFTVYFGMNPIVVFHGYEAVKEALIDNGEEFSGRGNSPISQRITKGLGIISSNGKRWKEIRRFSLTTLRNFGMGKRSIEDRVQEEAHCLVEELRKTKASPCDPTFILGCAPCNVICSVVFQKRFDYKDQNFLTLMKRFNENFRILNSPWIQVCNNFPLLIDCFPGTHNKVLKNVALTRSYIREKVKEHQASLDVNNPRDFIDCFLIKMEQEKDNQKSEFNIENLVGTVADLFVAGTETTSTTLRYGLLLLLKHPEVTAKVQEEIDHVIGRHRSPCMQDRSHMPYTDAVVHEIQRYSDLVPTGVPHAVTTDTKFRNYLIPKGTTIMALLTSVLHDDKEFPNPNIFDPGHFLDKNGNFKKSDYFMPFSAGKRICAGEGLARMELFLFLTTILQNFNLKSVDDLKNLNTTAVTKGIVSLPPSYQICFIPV
The experiment in a line: CYP reaction phenotyping with rhCYP. As to conditions: rhCYP2C8. It counts as in vitro ADME. The gist of the method: as §3

The nature of data set [17]: Stability in plasma. Format: in vitro ADME. As to conditions: CD-1, mouse. The method, boiled down: as §2
Data set [18] can be described thus: Stability in plasma. As to conditions: rhesus, monkey. It counts as in vitro ADME. The gist of the method:
as §2

Results on 2 compounds are retold here after paper PMC7127848 (Drug Design, Development and Therapy, 2020).

SMILES strings stand for the structures. In brackets after ≈: the same amount, converted by molar mass. Several values for one entry are separate records, joined by “and”; a condition that tells them apart may be missing. Equal entries are not always repeated. Entries after “also recorded” stand apart in the source; their conditions may differ.

CYP2D6, sequence (P10635 whole entry): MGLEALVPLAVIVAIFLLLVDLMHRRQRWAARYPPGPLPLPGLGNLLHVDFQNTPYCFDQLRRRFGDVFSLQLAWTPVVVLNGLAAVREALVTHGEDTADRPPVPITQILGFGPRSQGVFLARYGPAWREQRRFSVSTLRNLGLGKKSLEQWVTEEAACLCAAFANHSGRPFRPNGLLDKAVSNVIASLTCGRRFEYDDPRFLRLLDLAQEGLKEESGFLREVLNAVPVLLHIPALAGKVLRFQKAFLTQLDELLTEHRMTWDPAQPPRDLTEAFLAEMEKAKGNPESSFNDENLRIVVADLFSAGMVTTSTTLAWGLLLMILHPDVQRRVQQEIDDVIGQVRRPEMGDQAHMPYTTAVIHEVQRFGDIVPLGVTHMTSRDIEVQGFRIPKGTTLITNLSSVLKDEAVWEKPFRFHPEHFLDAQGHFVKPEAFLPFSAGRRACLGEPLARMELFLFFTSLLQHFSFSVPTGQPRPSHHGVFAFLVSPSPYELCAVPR

One may read the NOAEL as the highest dose or exposure tested at which no adverse effect was seen. Usually LD50 stands for the dose expected to kill half of the subjects tested. Take `CCOCCOCCO` [Transcutol HP]: in [1] (5% solution administered orally to rats for 90 days), the NOAEL is on record as 1%. The LD50 in data set [1] (acute administration) is greater than 5000 mg/kg.

What is called fraction remaining is the share of the starting amount still present when the sample was taken. What is called fraction unbound is free concentration divided by total concentration. As a reminder, the Tmax is the time from dosing to the highest level. The Solubility is the dissolved amount per volume that the medium holds. By solubility is commonly meant the dissolved amount per volume that the medium holds. Take `Oc1c(Br)cc(Cl)c2cccnc12` [CLBQ14, 7-bromo-5-chloroquinolin-8-ol]: the share remaining at 1 h, 3 µM in [2] was 26.8 ± 2.37%; in data set [3], 3.7 ± 1.36%; in data set [8], 17.5 ± 0.86%; in data set [15], 35.5 ± 0.33%. Also, in data set [4], the “Administered dose excreted unchanged in urine” value was 0.01%. The recovery at 4 h, 1 μM in the data set “Stability in plasma [5]” stood at 101 ± 13%; in the data set “Stability in plasma [7]”, 103.7 ± 0.99%; in the data set “Stability in plasma [17]”, 97.6 ± 2.27%; in the data set “Stability in plasma [18]” it was 105 ± 4.25%. The “Potency against aged non-growing Mtb” value in data set [6] is “increased potency”. For the same compound, in data set [6] (replicating Mtb), the “Potency against replicating Mtb” value was “great potency”. For the same compound, the “Contribution to metabolism of CLBQ14” value at CYP1A2 (rhCYP1A2) was “metabolized primarily; also recorded: primary contributors”; on CYP2D6 (rhCYP2D6), “primary contributors”; at CYP2C8 it was “may also be a contributor”. Moreover, the CLBQ14 turnover result on CYP1A2 (rhCYP1A2, 1 µM, 37°C, 60 mins) was “greater than 50%”; on CYP2D6 (rhCYP2D6, 1 µM, 37°C, 60 mins) it was “greater than 50%”. The “Blood-plasma (B/P) ratio” value in the data set “Blood-plasma partition” is 0.83 and 0.83 ± 0.03. Further, the “Human hepatic clearance (ClH, human) predicted” value in [9] was 11.5 mL/min/kg. The compound further returned a fraction unbound at 1 h, 5 μg/mL in data set [10] (5 μg/mL) of 0.09. The compound further gave a fraction unbound at 1 h, 50 μg/mL in [10] (50 μg/mL) of 0.017. Moreover, in [11], the “Selectivity for MtMetAPs over human MetAPs” value is reported as “great selectivity”. Further, the “Stability in aqueous media” value in data set [12] was “relatively stable”. Besides, the Tmax is 30 min in data set [13] (po, 20 mg/kg) and roughly 55 min in [13] (sc, 10 mg/kg). Moreover, in data set [14] (water (pH 7)), the Solubility worked out at 70 µg/mL (≈ 271 µM). The solubility at 72 h in data set [14] (water, pH 7, Solubility) is less than 70 µg/mL. Further, the “calculated log P” value in [16] (25°C / room temperature) is on record as 3.92 ± 0.39. The “calculated pKa” value in data set [16] (25°C) is on record as 2.23 ± 0.30.
